Assays:
Glucocorticoid receptor [1] = target: T1, Glucocorticoid receptor (Homo sapiens, UniProt P04150); test: Competitive binding affinity to glucocorticoid receptor (unknown origin) expressed in baculovirus-infected cell system after 1 hr by fluorescence polarization assay in presence of tetramethylrhodamine-labeled dexamethasone
T1 sequence (P04150 whole entry): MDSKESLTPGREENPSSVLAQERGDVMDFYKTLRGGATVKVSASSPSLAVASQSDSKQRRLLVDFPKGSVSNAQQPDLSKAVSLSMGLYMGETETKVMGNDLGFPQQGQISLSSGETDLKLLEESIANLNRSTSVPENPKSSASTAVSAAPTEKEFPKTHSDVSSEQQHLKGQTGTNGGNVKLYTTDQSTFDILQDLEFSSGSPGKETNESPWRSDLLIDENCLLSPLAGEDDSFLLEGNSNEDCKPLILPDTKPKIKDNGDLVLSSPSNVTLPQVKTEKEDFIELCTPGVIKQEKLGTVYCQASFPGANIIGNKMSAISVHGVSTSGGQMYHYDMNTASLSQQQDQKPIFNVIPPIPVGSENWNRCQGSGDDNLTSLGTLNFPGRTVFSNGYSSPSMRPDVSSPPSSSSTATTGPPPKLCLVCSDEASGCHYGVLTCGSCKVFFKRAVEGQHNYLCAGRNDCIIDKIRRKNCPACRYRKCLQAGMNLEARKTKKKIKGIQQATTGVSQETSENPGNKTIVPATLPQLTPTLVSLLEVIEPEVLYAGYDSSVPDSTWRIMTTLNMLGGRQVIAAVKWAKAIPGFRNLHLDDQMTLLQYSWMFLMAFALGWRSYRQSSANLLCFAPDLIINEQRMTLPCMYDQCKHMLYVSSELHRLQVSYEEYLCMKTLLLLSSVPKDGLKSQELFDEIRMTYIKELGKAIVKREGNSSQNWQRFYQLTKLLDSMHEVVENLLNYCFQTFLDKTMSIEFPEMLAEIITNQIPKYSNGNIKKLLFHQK
Summary of the method: (§1)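 Lysates of baculovirus-infected insect cells co-expressing receptor with HSP-70, HSP-90 and p23 (GR diluted 300-fold, MR 17-fold). Probe 5 nM tetramethylrhodamine-dexamethasone in TES/KCl/molybdate/EDTA/CHAPS/glycerol/DTT buffer, pH 7.4, 1% DMSO. 1 h at room temperature in the dark; fluorescence polarization read (ex 550/em 580 nm). Background set with 2 μM dexamethasone. IC50 from duplicate 11-point curves, four-parameter fit, mean of at least two determinations.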

[2] = target: T2, Glucocorticoid receptor (Homo sapiens) (UniProt P04150); test: Agonist activity at glucocorticoid receptor in human […] cells assessed as suppression of vitamin D-induced osteocalcin production at 2 uM after 48 hrs by Gla-type osteocalcin ELISA relative to dexomethasone; type: cell-based
T2 sequence (whole entry): T1 sequence (P04150 whole entry)
Summary of the method: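 MG-63 human osteosarcoma cells plated at 20000/well in DMEM/F-12 with 1% charcoal-filtered FBS and 10 μg/mL vitamin C. Medium refreshed next day, then vitamin D (10 nM final) added with compound (2 × 10−6 to 10−10 M), duplicates. Incubated 48 h at 37 °C; supernatant osteocalcin measured by Gla-type ELISA. Vitamin D-only wells = 100%. Max efficacy at 2 μM is relative to dexamethasone (100%).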

[3] = target: T2, Glucocorticoid receptor (Homo sapiens); test: Agonist activity at glucocorticoid receptor in human HeLa cells transfected with luciferase gene linked to MMTV promoter assessed as induction of luciferase transactivation activity at 2 uM after 6 hrs by luminescence assay; type: cell-based
Summary of the method: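 HeLa cells stably carrying an MMTV-luciferase construct, plated the day before at 25000/well in DMEM with 3% FBS. Medium replaced, then compound added (0.2% DMSO final); 1 μM dexamethasone wells = 100% induction, vehicle = background. Incubated 6 h at 37 °C, 5% CO2. Luminescence read after lysis; activation expressed as % of positive control. Top concentration 2 μM.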

[4] = target: T2, Glucocorticoid receptor (Homo sapiens); test: Transrepression activity at glucocorticoid receptor in human fibroblasts assessed as inhibition of IL-1-induced IL-6 production at 2 uM after 18 to 24 hrs relative to dexomethasone
Summary of the method: (§2)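 Human foreskin fibroblasts grown in Iscove's medium with 10% charcoal/dextran-treated FBS, plated at 20000/well two days before. Medium replaced, then compound (0.4% DMSO final) and recombinant human IL-1 (1 ng/mL final) added. 18–24 h at 37 °C; IL-6 in medium quantified by electrochemiluminescence, DELFIA or ELISA. IC50 by four-parameter fit of duplicate 11-point curves. Efficacy relative to dexamethasone (100%); top concentration 2 μM.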

Glucocorticoid receptor [5] = target: T1, Glucocorticoid receptor; test: Transrepression activity at glucocorticoid receptor in human fibroblasts assessed as inhibition of IL-1-induced IL-6 production after 18 to 24 hrs; summary of the method: as §2
[6] = target: T3, Mineralocorticoid receptor (Homo sapiens, UniProt P08235); test: Competitive binding affinity to mineralocorticoid receptor (unknown origin) expressed in baculovirus-infected cell system after 1 hr by fluorescence polarization assay in presence of tetramethylrhodamine-labeled dexamethasone; summary of the method: as §1
T3 sequence (P08235 whole entry): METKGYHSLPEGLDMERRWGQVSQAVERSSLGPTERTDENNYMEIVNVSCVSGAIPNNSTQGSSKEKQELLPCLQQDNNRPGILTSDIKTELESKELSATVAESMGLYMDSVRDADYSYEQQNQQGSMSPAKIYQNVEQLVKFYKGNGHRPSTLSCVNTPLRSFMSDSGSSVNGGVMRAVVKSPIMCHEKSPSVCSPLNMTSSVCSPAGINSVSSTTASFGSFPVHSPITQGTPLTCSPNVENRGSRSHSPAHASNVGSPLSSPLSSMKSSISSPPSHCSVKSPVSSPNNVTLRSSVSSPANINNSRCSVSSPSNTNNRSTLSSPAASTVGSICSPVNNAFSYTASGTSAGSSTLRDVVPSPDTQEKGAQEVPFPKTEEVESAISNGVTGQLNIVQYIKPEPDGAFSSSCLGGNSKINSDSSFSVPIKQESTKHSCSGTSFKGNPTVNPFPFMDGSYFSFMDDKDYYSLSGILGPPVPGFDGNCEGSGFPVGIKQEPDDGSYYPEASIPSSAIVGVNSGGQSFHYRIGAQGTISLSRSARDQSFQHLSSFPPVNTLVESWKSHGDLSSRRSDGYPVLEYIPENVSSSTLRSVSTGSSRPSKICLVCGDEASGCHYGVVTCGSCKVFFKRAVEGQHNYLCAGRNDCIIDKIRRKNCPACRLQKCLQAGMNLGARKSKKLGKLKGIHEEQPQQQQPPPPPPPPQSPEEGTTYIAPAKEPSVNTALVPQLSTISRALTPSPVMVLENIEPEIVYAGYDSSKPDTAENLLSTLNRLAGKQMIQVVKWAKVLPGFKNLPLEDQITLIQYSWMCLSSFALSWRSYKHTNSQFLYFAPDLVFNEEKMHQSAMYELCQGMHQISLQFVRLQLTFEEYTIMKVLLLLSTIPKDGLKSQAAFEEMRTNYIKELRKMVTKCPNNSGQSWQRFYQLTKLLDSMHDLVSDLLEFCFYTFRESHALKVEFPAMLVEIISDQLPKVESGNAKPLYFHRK

SMILES | IC50 (Glucocorticoid receptor [1]) [nM] | Emax [2] [%] | Emax [3] [%] | Emax [4] [%] | IC50 (Glucocorticoid receptor [5]) [nM] | IC50 [6] [nM]
Cc1ccc(F)cc1C(C)(C)CC(O)(Cc1cc2ncncc2[nH]1)C(F)(F)F (racemic) | 8 | 32 | 0 | 74 | 19 | 855
Cc1ccc(F)cc1C(C)(C)CC(O)(Cc1cc2nnccc2[nH]1)C(F)(F)F (racemic) | 7 | 45 | 7 | 85 | 16 | 615
Cc1ccc(F)cc1C(C)(C)CC(O)(Cc1cc2cc(-c3ccccc3)nnc2[nH]1)C(F)(F)F (racemic) | 13 | 73 | 75 | – | 6 | > 2000
Cc1ccc(F)cc1C(C)(C)CC(O)(Cc1cc2nc(N3CCS(=O)(=O)CC3)ncc2[nH]1)C(F)(F)F (racemic) | 8 | 80 | 22 | 84 | 19 | > 2000
Cc1ccc(F)cc1C(C)(C)CC(O)(Cc1cc2nc(-c3cccnc3)ncc2[nH]1)C(F)(F)F (racemic) | 5 | 74 | 32 | 92 | 12 | > 2000
Cc1ccc(F)cc1C(C)(C)C[C@@](O)(Cc1cc2nnccc2[nH]1)C(F)(F)F | 5 | 34 | 0 | 86 | 9 | 260
Cc1ccc(F)cc1C(C)(C)CC(O)(Cc1cc2nc(-c3ccccc3)ncc2[nH]1)C(F)(F)F (racemic) | 5 | 72 | 36 | 93 | 8 | 1900

The remaining molecules from weak to strong by IC50 (Glucocorticoid receptor [1]), led by results:

IC50 (Glucocorticoid receptor [1]) [nM] | Emax [2] [%] | Emax [3] [%] | Emax [4] [%] | IC50 (Glucocorticoid receptor [5]) [nM] | IC50 [6] [nM] | SMILES
5 | 35 | 12 | 87 | 13 | 340 | CC(C)(CC(O)(Cc1cc2ncncc2[nH]1)C(F)(F)F)c1cc(Cl)cc2c1OCC2 (racemic)
5 | 28 | 22 | 86 | 9 | 1200 | CC(C)(CC(O)(Cc1cc2ncncc2[nH]1)C(F)(F)F)c1ccc(F)cc1O (racemic)
4 | 32 | 0 | 72 | 13 | 475 | Cc1ccc(F)cc1C(C)(C)C[C@@](O)(Cc1cc2ncncc2[nH]1)C(F)(F)F

Reference: ChEMBL document CHEMBL3124926, “Identification of highly efficacious glucocorticoid receptor agonists with a potential for reduced clinical bone side effects” (J Med Chem, 2014)
